Assay results published in ChEMBL document CHEMBL5143722, “Antimicrobial Peptides against Multidrug-Resistant Pseudomonas aeruginosa Biofilm from Cystic Fibrosis Patients” (J Med Chem, 2022).
The source made the active and inactive calls. The calls are words filed in the database; no cut-off is given here.

Legend:
Pseudomonas aeruginosa [1] = test: Induction of biofilm degradation of Pseudomonas aeruginosa clinical isolate 995 at 50 uM incubated for 1 hr by crystal violet staining analysis relative to control; format: functional
In short: (§1)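 Bacteria at 1 × 10^6 CFU/mL in BM2 grown static at 37 °C for 24 h to form biofilm. Wells rinsed of unattached cells, then exposed for 1 h to serial peptide dilutions (1.56–50 μM). Washed, stained with 0.1% crystal violet, A590 read. Biomass given as % of untreated biofilm; no-bacteria wells as blanks. At least three biological repeats.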

Pseudomonas aeruginosa [2] = test: Induction of biofilm degradation of Pseudomonas aeruginosa clinical isolate 52 at 50 uM incubated for 1 hr by crystal violet staining analysis relative to control; format: functional; in short: as §1
Pseudomonas aeruginosa [3] = test: Induction of biofilm degradation of Pseudomonas aeruginosa PAO1 at 50 uM incubated for 1 hr by crystal violet staining analysis relative to control; format: functional; in short: as §1
Pseudomonas aeruginosa [4] = test: Induction of biofilm degradation of Pseudomonas aeruginosa clinical isolate 172 at 50 uM incubated for 1 hr by crystal violet staining analysis relative to control; format: functional; in short: as §1
Pseudomonas aeruginosa [5] = test: Induction of biofilm degradation of Pseudomonas aeruginosa clinical isolate 53 at sub MIC concentration incubated for 1 hr by crystal violet staining analysis; format: functional; in short: as §1
Pseudomonas aeruginosa [6] = test: Induction of biofilm degradation of Pseudomonas aeruginosa clinical isolate 40 at 50 uM incubated for 1 hr by crystal violet staining analysis relative to control; format: functional; in short: as §1
Pseudomonas aeruginosa [7] = test: Antibiofilm activity against Pseudomonas aeruginosa clinical isolate 72 assessed as inhibition of biofilm formation at sub-inhibitory concentration incubated for 24 hrs by crystal violet staining based microtiter plate method; format: functional, organism-based
In short: (§2)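 Washed overnight cultures in BM2 medium at 1 × 10^6 CFU/mL with 2-fold serial peptide dilutions in a U-bottom 96-well plate. Incubated 24 h at 37 °C without agitation. Unattached cells washed off, then 0.1% crystal violet stain read at 590 nm. No-bacteria blanks. Biomass expressed as % of untreated biofilm. At least three biological repeats.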

Pseudomonas aeruginosa [8] = test: Induction of biofilm degradation of Pseudomonas aeruginosa clinical isolate 71 at 50 uM incubated for 1 hr by crystal violet staining analysis relative to control; format: functional; in short: as §1
Pseudomonas aeruginosa [9] = test: Induction of biofilm degradation of Pseudomonas aeruginosa clinical isolate 629 at 50 uM incubated for 1 hr by crystal violet staining analysis relative to control; format: functional; in short: as §1
Pseudomonas aeruginosa [10] = test: Induction of biofilm degradation of Pseudomonas aeruginosa clinical isolate 46 at 50 uM incubated for 1 hr by crystal violet staining analysis relative to control; format: functional; in short: as §1
Pseudomonas aeruginosa [11] = test: Inhibition of biofilm formation of Pseudomonas aeruginosa clinical isolate 24 derived from cystic fibrosis patient sputum at 0.78 to 25 uM by crystal violet based staining analysis; format: functional, organism-based; details: dose 0.78-25 µM
In short: (§3)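 CF patient sputum diluted 10-fold with BM2, bacteria added with serial peptide dilutions starting from the highest MIC per isolate. Inoculum suspension 1 × 10^6 CFU/mL. Incubated 24 h at 37 °C without agitation. Unattached cells washed away, then 0.1% crystal violet staining and A590. Biomass given as % of untreated, with no-bacteria blanks.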

Pseudomonas aeruginosa [12] = test: Induction of biofilm degradation of Pseudomonas aeruginosa clinical isolate 59 at <12.5 uM incubated for 1 hr by crystal violet staining analysis; format: functional; in short: as §1
Pseudomonas aeruginosa [13] = test: Induction of biofilm degradation of Pseudomonas aeruginosa clinical isolate 82 at 50 uM incubated for 1 hr by crystal violet staining analysis relative to control; format: functional; in short: as §1
Pseudomonas aeruginosa [14] = test: Antibiofilm activity against Pseudomonas aeruginosa clinical isolate 24 assessed as inhibition of biofilm formation at sub-inhibitory concentration incubated for 24 hrs by crystal violet staining based microtiter plate method; format: functional, organism-based; in short: as §2
Pseudomonas aeruginosa [15] = test: Inhibition of biofilm formation of Pseudomonas aeruginosa clinical isolate 24 derived from cystic fibrosis patient sputum at 0.09 to 3.12 uM by crystal violet based staining analysis; format: functional, organism-based; details: dose 0.09-3.12 µM; in short: as §3
Pseudomonas aeruginosa [16] = test: Inhibition of biofilm formation of Pseudomonas aeruginosa clinical isolate 82 derived from cystic fibrosis patient sputum at 0.09 to 3.12 uM by crystal violet based staining analysis; format: functional, organism-based; details: dose 0.09-3.12 µM; in short: as §3
Pseudomonas aeruginosa [17] = test: Induction of biofilm degradation of Pseudomonas aeruginosa clinical isolate 53 at 50 uM incubated for 1 hr by crystal violet staining analysis relative to control; format: functional; in short: as §1
Pseudomonas aeruginosa [18] = test: Antibiofilm activity against Pseudomonas aeruginosa clinical isolate 629 assessed as inhibition of biofilm formation at sub-inhibitory concentration incubated for 24 hrs by crystal violet staining based microtiter plate method; format: functional, organism-based; in short: as §2
Pseudomonas aeruginosa [19] = test: Antibiofilm activity against Pseudomonas aeruginosa clinical isolate 46 assessed as inhibition of biofilm formation at sub-inhibitory concentration incubated for 24 hrs by crystal violet staining based microtiter plate method; format: functional, organism-based; in short: as §2
Pseudomonas aeruginosa [20] = test: Induction of biofilm degradation of Pseudomonas aeruginosa clinical isolate 238 at 50 uM incubated for 1 hr by crystal violet staining analysis relative to control; format: functional; in short: as §1
Pseudomonas aeruginosa [21] = test: Antibiofilm activity against Pseudomonas aeruginosa clinical isolate 99 assessed as inhibition of biofilm formation at sub-inhibitory concentration incubated for 24 hrs by crystal violet staining based microtiter plate method; format: functional, organism-based; in short: as §2
Pseudomonas aeruginosa [22] = test: Induction of biofilm degradation of Pseudomonas aeruginosa clinical isolate 40 at sub MIC concentration incubated for 1 hr by crystal violet staining analysis; format: functional; in short: as §1
Pseudomonas aeruginosa [23] = test: Inhibition of biofilm formation of Pseudomonas aeruginosa PAO1 in patient derived CF-sputum at 0.09 to 3.12 uM by crystal violet based staining analysis; format: functional, organism-based; details: dose 0.09-3.12 µM; in short: as §3
Pseudomonas aeruginosa [24] = test: Antibiofilm activity against Pseudomonas aeruginosa clinical isolate 53 assessed as inhibition of biofilm formation at sub-inhibitory concentration incubated for 24 hrs by crystal violet staining based microtiter plate method; format: functional, organism-based; in short: as §2
Pseudomonas aeruginosa [25] = test: Induction of biofilm degradation of Pseudomonas aeruginosa clinical isolate 29 at 50 uM incubated for 1 hr by crystal violet staining analysis relative to control; format: functional; in short: as §1
Pseudomonas aeruginosa [26] = test: Induction of biofilm degradation of Pseudomonas aeruginosa clinical isolate 24 incubated for 1 hr by crystal violet staining analysis relative to control; format: functional; details: dose 50.0 µM; in short: as §1
Pseudomonas aeruginosa [27] = test: Induction of biofilm degradation of Pseudomonas aeruginosa clinical isolate 99 at 50 uM incubated for 1 hr by crystal violet staining analysis relative to control; format: functional; in short: as §1
Pseudomonas aeruginosa [28] = test: Induction of biofilm degradation of Pseudomonas aeruginosa clinical isolate 72 at 50 uM incubated for 1 hr by crystal violet staining analysis relative to control; format: functional; in short: as §1
Pseudomonas aeruginosa [29] = test: Induction of biofilm degradation of Pseudomonas aeruginosa clinical isolate 25 at 50 uM incubated for 1 hr by crystal violet staining analysis relative to control; format: functional; in short: as §1
Pseudomonas aeruginosa [30] = test: Antibiofilm activity against Pseudomonas aeruginosa clinical isolate 25 assessed as inhibition of biofilm formation at sub-inhibitory concentration incubated for 24 hrs by crystal violet staining based microtiter plate method; format: functional, organism-based; in short: as §2
Pseudomonas aeruginosa [31] = test: Induction of biofilm degradation of Pseudomonas aeruginosa clinical isolate 251 at 50 uM incubated for 1 hr by crystal violet staining analysis; format: functional; in short: as §1
Pseudomonas aeruginosa [32] = test: Antibiofilm activity against Pseudomonas aeruginosa clinical isolate 71 assessed as inhibition of biofilm formation at sub-inhibitory concentration incubated for 24 hrs by crystal violet staining based microtiter plate method; format: functional, organism-based; in short: as §2
Pseudomonas aeruginosa [33] = test: Induction of biofilm degradation of Pseudomonas aeruginosa clinical isolate 24 at sub MIC concentration incubated for 1 hr by crystal violet staining analysis; format: functional; in short: as §1
Pseudomonas aeruginosa [34] = test: Antibiofilm activity against Pseudomonas aeruginosa clinical isolate 99 assessed as inhibition of biofilm formation at MIC incubated for 24 hrs by crystal violet staining based microtiter plate method; format: functional, organism-based; in short: as §2

SMILES	Activity (Pseudomonas aeruginosa [1]) [%]	Activity (Pseudomonas aeruginosa [2]) [%]	Activity (Pseudomonas aeruginosa [3]) [%]	Activity (Pseudomonas aeruginosa [4]) [%]	Activity (Pseudomonas aeruginosa [5])	Activity (Pseudomonas aeruginosa [6]) [%]	inhibition (Pseudomonas aeruginosa [7])	Activity (Pseudomonas aeruginosa [8]) [%]	Activity (Pseudomonas aeruginosa [9]) [%]	Activity (Pseudomonas aeruginosa [10]) [%]	inhibition (Pseudomonas aeruginosa [11])	Activity (Pseudomonas aeruginosa [12])	Activity (Pseudomonas aeruginosa [13]) [%]	inhibition (Pseudomonas aeruginosa [14])	inhibition (Pseudomonas aeruginosa [15])	inhibition (Pseudomonas aeruginosa [16])	Activity (Pseudomonas aeruginosa [17]) [%]	inhibition (Pseudomonas aeruginosa [18])	inhibition (Pseudomonas aeruginosa [19])	Activity (Pseudomonas aeruginosa [20]) [%]	also measured
CC(C)C[C@H](NC(=O)[C@H](CC(C)C)NC(=O)[C@H](CC(C)C)NC(=O)[C@H](CC(C)C)NC(=O)[C@H](CC(C)C)NC(=O)[C@H](CC(C)C)NC(=O)[C@H](CC(C)C)NC(=O)[C@H](CC(C)C)NC(=O)[C@H](CC(C)C)NC(=O)[C@H](CCCCN)NC(=O)[C@H](CCCCN)NC(=O)[C@@H](N)CCCCN)C(=O)N[C@@H](CCCCN)C(=O)N[C@@H](CCCCN)C(=O)N[C@@H](CCCCN)C(N)=O	60	60	60	60	Active	60	Active	60	60	60	Active	Active	60	Active	Active	Active	60	Active	Active	60	inhibition (Pseudomonas aeruginosa [21]): Active; Activity (Pseudomonas aeruginosa [22]): Active; inhibition (Pseudomonas aeruginosa [23]): Active; inhibition (Pseudomonas aeruginosa [24]): Active; Activity (Pseudomonas aeruginosa [25]): 60%; Activity (Pseudomonas aeruginosa [26]): 60%; Activity (Pseudomonas aeruginosa [27]): 60%; Activity (Pseudomonas aeruginosa [28]): 60%; Activity (Pseudomonas aeruginosa [29]): 60%; inhibition (Pseudomonas aeruginosa [30]): Active; Activity (Pseudomonas aeruginosa [31]): 60%; inhibition (Pseudomonas aeruginosa [32]): Active; Activity (Pseudomonas aeruginosa [33]): Active
CC[C@H](C)[C@H](NC(=O)[C@H](CCCCN)NC(=O)[C@H](CCC(=O)O)NC(=O)[C@H](CCCCN)NC(=O)[C@H](CO)NC(=O)[C@H](CCCCN)NC(=O)[C@H](CCCNC(=N)N)NC(=O)[C@H](Cc1ccccc1)NC(=O)[C@H](Cc1ccccc1)NC(=O)[C@H](CC(=O)O)NC(=O)CNC(=O)[C@H](CC(C)C)NC(=O)[C@@H](N)CC(C)C)C(=O)NCC(=O)N[C@@H](CCCCN)C(=O)N[C@@H](CCC(=O)O)C(=O)N[C@@H](Cc1ccccc1)C(=O)N[C@@H](CCCCN)C(=O)N[C@@H](CCCNC(=N)N)C(=O)N[C@H](C(=O)N[C@H](C(=O)N[C@@H](CCC(N)=O)C(=O)N[C@@H](CCCNC(=N)N)C(=O)N[C@H](C(=O)N[C@@H](CCCCN)C(=O)N[C@@H](CC(=O)O)C(=O)N[C@@H](Cc1ccccc1)C(=O)N[C@@H](CC(C)C)C(=O)N[C@@H](CCCNC(=N)N)C(=O)N[C@@H](CC(N)=O)C(=O)N[C@@H](CC(C)C)C(=O)N[C@H](C(=O)N1CCC[C@H]1C(=O)N[C@@H](CCCNC(=N)N)C(=O)N[C@H](C(=O)N[C@@H](CCC(=O)O)C(=O)N[C@@H](CO)C(N)=O)[C@@H](C)O)C(C)C)[C@@H](C)CC)C(C)C)[C@@H](C)CC	60	60	60	60	Active	60	Active	60	60	60	Active	Active	60	Active	Active	Active	60	Active	Active	60	inhibition (Pseudomonas aeruginosa [34]): Active; inhibition (Pseudomonas aeruginosa [21]): Active; Activity (Pseudomonas aeruginosa [22]): Active; inhibition (Pseudomonas aeruginosa [23]): Active; inhibition (Pseudomonas aeruginosa [24]): Active; Activity (Pseudomonas aeruginosa [25]): 60%; Activity (Pseudomonas aeruginosa [26]): 60%; Activity (Pseudomonas aeruginosa [27]): 60%; Activity (Pseudomonas aeruginosa [28]): 60%; Activity (Pseudomonas aeruginosa [29]): 60%; inhibition (Pseudomonas aeruginosa [30]): Active; Activity (Pseudomonas aeruginosa [31]): 60%; inhibition (Pseudomonas aeruginosa [32]): Active; Activity (Pseudomonas aeruginosa [33]): Active
CC(C)C[C@H](NC(=O)[C@H](CC(C)C)NC(=O)[C@H](CCCCN)NC(=O)[C@H](CC(C)C)NC(=O)[C@H](CC(C)C)NC(=O)[C@H](CCCCN)NC(=O)[C@H](CCCCN)NC(=O)[C@H](CC(C)C)NC(=O)[C@H](CC(C)C)NC(=O)[C@H](CCCCN)NC(=O)[C@H](CCCCN)NC(=O)[C@H](CC(C)C)NC(=O)[C@H](CC(C)C)NC(=O)[C@H](CCCCN)NC(=O)[C@@H](N)CC(C)C)C(N)=O	60	60	60	60	Active	60	Active	60	60	60	Active	Active	60	Active	Active	Active	60	Active	Active	60	inhibition (Pseudomonas aeruginosa [34]): Active; inhibition (Pseudomonas aeruginosa [21]): Active; Activity (Pseudomonas aeruginosa [22]): Active; inhibition (Pseudomonas aeruginosa [23]): Active; inhibition (Pseudomonas aeruginosa [24]): Active; Activity (Pseudomonas aeruginosa [25]): 60%; Activity (Pseudomonas aeruginosa [26]): 60%; Activity (Pseudomonas aeruginosa [27]): 60%; Activity (Pseudomonas aeruginosa [28]): 60%; Activity (Pseudomonas aeruginosa [29]): 60%; inhibition (Pseudomonas aeruginosa [30]): Active; Activity (Pseudomonas aeruginosa [31]): 60%; inhibition (Pseudomonas aeruginosa [32]): Active; Activity (Pseudomonas aeruginosa [33]): Active
